MrgX1 antagonist = antagonists of human MrgX1 receptor; B-score at 10 µM; MRGX1-HEK293 calcium flux, Fluo-4, BAM8-22 antagonism; active compounds read low; 1.3% of 310,000 active; Q96LB2;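 active means calcium-response B-score plate-corrected more than 3 library SD below zero, starting fluorescence within 5 deviations, no agonist response on first addition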;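 further: peak minus trough fluorescence over baseline after final BAM8-22 challenge near maximal dose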
Target sequence (Q96LB2 whole entry, looked up): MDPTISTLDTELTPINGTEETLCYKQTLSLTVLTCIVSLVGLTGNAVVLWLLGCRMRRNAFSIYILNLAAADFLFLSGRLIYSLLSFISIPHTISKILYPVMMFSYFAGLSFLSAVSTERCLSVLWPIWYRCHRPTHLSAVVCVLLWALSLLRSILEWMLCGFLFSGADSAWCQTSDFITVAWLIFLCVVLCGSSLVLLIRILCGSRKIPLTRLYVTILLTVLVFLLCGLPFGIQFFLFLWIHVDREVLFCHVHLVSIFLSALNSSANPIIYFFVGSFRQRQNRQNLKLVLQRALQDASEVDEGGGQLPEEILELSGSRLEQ
RGS4 block = inhibitors of human RGS4; P49798; HEK293 M3R/RGS4 inducible, Fluo-4 calcium flux; active compounds read high; triggered by carbachol at its EC20; B-score at 10 µM; 0.45% of 310,000 active; AID 463165;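 active means B-score, a plate-corrected calcium signal, over three deviations above library mean, with baseline fluorescence within five deviations of library mean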;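 further: RGS4 expression induced by doxycycline in cells with stable M3 receptor; B-score is computed from the integrated fluorescence ratio over baseline after carbachol; higher B-score means a larger calcium signal and so more RGS4 inhibition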
Target sequence (P49798 whole entry, looked up): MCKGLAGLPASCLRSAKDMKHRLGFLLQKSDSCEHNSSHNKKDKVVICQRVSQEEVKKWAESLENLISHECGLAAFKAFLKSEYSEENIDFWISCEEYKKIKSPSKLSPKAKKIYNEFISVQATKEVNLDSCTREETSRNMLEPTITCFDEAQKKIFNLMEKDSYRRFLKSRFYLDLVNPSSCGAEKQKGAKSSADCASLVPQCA
RGS4 pot = RGS4 potentiation or activation. HEK293 M3R/inducible RGS4, carbachol calcium flux Fluo4; active compounds read low. 0.92% of 310,000 active. B-score at 10 µM;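 active means B-score of the integrated calcium signal more than 4 SD below the library mean, with starting fluorescence not abnormally high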;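 further: negative B-score means reduced calcium response which marks RGS4 activation or potentiation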
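Test system: HEK293 cells with stable M3R and inducible RGS4; also added: carbachol at ECmax as muscarinic agonist stimulus; schedule: dye loading 30 min 37 °C, buffer rest 30 min RT; technique: kinetic calcium fluorescence imaging with Fluo4-AM dye, 2 µM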
MrgX1 PAM = human MrgX1 positive allosteric modulation, primary screen. 0.63% of 310,000 active. AID 588675. B-score at 10 µM. MrgX1-HEK293, Fluo-4 calcium flux, FDSS; active compounds read high;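 active means plate-corrected calcium response at least 3 library SD above typical, normal starting fluorescence, not activating the receptor alone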;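 further: compound read alongside a low EC10 to EC30 dose of BAM8-22 agonist; peak minus trough fluorescence over baseline measured at the second addition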
MrgX1 agonist = agonists of human MrgX1 receptor. Q96LB2. MrgX1-HEK293 cells, Fluo-4 calcium fluorescence, agonist mode; active compounds read high. B-score at 10 µM. 0.44% of 310,000 active;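 active means calcium response B-score plate-corrected fluorescence ratio at least 3 library SD, with starting fluorescence B-score inside 5 SD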
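Test system: Stable human MrgX1 HEK293 cell line | Schedule: Overnight plating before 1 h dye loading | Read-out basis: Baseline-normalised fluorescence change ratio, B-scored | Detection: Kinetic calcium dye fluorescence, Fluo-4 NW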
MrgX1 ag confirm = human MrgX1 agonism, re-confirmation screen | shares compounds with MrgX1 agonist | MrgX1-HEK293, Fluo-4 calcium fluorescence, FDSS | activation, % at 10 µM | 78% of 600 active;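 active means calcium signal rise, corrected for plate position, at least 3 library SD high, with starting brightness within 5 such deviations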
MrgX1 PAM conf = confirmation of human MrgX1 receptor positive allosteric modulators; shares compounds with MrgX1 PAM; MrgX1-HEK293, Fluo-4 calcium fluorescence, FDSS; activation (ratio percentage), % at 10 µM; 13% of 1,200 active;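 active means ratio at least 3 SD above the weak peptide control, stable starting fluorescence, no direct agonism earlier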;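 further: compound followed by low BAM8-22 agonist challenge near EC20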
HEK293 Ca flux = activity in parental HEK293 cells lacking MrgX1. shares compounds with MrgX1 antagonist. Fluo-4 calcium fluorescence, FDSS. 2% of 4,000 active. fluorescence ratio F(max-min)/F0 at 10 µM;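 active means duplicate-averaged calcium fluorescence ratio at least three times the standard deviation of buffer wells, a nonspecific response in parental cells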
HEK293 Ca counter = activity in parental HEK293 cells without MrgX1; 0.4% of 4,000 active; shares compounds with MrgX1 antagonist; fluorescence ratio F(max-min)/F0 at 10 µM; parental HEK293 calcium flux, Fluo-4 fluorescence ratio; active compounds read high;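 active means calcium fluorescence ratio, averaged over duplicates, at least 3 SD of the buffer-well ratio, meaning a nonspecific response in receptor-free cells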;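 further: untransfected parental HEK293 lacking MrgX1 used as counterscreen for MrgX1 allosteric activators; fluorescence change taken during the second addition on a kinetic imager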
HEK293 Ca cntr2 = MrgX1 activator counter-screen hit in parental HEK293 cells; shares compounds with MrgX1 antagonist; Fluo-4 calcium fluorescence (FDSS); active compounds read high; fluorescence ratio F(max-min)/F0 at 10 µM; 8.7% of 4,000 active; AID 624115;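 active means calcium fluorescence ratio at least three times the spread of buffer wells, meaning a non-specific response in parental cells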
Of the large screens only hits and unclear results are named; the others gave an inactive call (follow-up assays come after a bar, where shown). The list is not random: actives were taken first. Their share in the collection is about 3.5%.

c1ccc(-c2nc3c(ccc4ccccc43)[nH]2)nc1	MrgX1 PAM 6.8 | MrgX1 PAM conf inactive | HEK293 Ca flux inactive | HEK293 Ca counter inactive | HEK293 Ca cntr2 inactive
COc1cccc(CNC(=O)CCC2CCCN(c3cc(C)nc(N)n3)C2)c1 (stereo not drawn)	MrgX1 agonist 30 | MrgX1 ag confirm inactive | HEK293 Ca flux inactive | HEK293 Ca counter inactive | HEK293 Ca cntr2 inactive
Cc1nnc(NC(=O)c2sc3nc(-c4cccs4)cc(C(F)(F)F)c3c2N)s1	MrgX1 agonist 31 | MrgX1 ag confirm 299% | HEK293 Ca flux 0.3 | HEK293 Ca counter inactive | HEK293 Ca cntr2 63
Cc1[nH][nH]c(=O)c1C(c1ccc(-c2cccc(Cl)c2)o1)c1c(C)[nH][nH]c1=O	MrgX1 agonist 29 | MrgX1 ag confirm 198% | HEK293 Ca flux inactive | HEK293 Ca counter inactive | HEK293 Ca cntr2 56
CSc1ccc(CN(C)C(=O)c2cccc(S(=O)(=O)N3CCN(Cc4ccccc4)CC3)c2)cc1	none
O=S(=O)(c1ccccc1)c1nnn2c1nc(NC1CCN(Cc3ccccc3)CC1)c1ccccc12	MrgX1 agonist 60 | MrgX1 ag confirm 274% | HEK293 Ca flux inactive | HEK293 Ca counter inactive | HEK293 Ca cntr2 inactive
C=C(C)COc1ccc(C2NC(=O)c3ccccc3O2)cc1OCC (stereo not drawn)	none
O=C(Nc1cccc(Cl)c1)NC1CC2CCC1C2 (stereo not drawn)	none
CNC(=O)COC(=O)c1cc2c(s1)CCCC2	MrgX1 PAM 12.1 | MrgX1 PAM conf inactive | HEK293 Ca flux inactive | HEK293 Ca counter inactive | HEK293 Ca cntr2 inactive
NCc1cc2c3c(c1)CCCN3CCC2	none
CN(Cc1cccs1)C(=O)CCCc1c[nH]c2ccccc12	MrgX1 agonist 27 | MrgX1 ag confirm 161% | HEK293 Ca flux inactive | HEK293 Ca counter inactive | HEK293 Ca cntr2 inactive
Cn1c2c(c(=O)n(C)c1=O)[C@@]1(C(=O)Nc3ccccc31)C(C#N)=C(N)O2	MrgX1 agonist 41 | MrgX1 ag confirm 173% | HEK293 Ca flux inactive | HEK293 Ca counter inactive | HEK293 Ca cntr2 inactive
O=C(NCCNc1ccc(Cl)cc1[N+](=O)[O-])c1cccnc1	none
N#CCCN=C(NS(=O)(=O)c1ccccc1)c1ccccc1	none
CCC(C)n1c(=N)c(C#N)cc2c(=O)n3ccccc3nc21 (stereo not drawn)	MrgX1 agonist 26 | MrgX1 ag confirm inactive | HEK293 Ca flux inactive | HEK293 Ca counter inactive | HEK293 Ca cntr2 inactive
CC(CSc1nc2ccccc2s1)Cn1c(N2CCCC2)nc2c1c(=O)[nH]c(=O)n2C (stereo not drawn)	none
O=C(CNC(=O)OCc1ccccc1)Oc1ccc2ccc(=O)oc2c1	none
COc1ccc(Cn2c3ccc(OC)cc3c3nc4ccccc4nc32)cc1	none
CSc1nc(N)c(C(=O)NC2CCCCC2)s1	none
CCc1nc2c(c(=O)c3ccccc3n2C)c(=O)n1C1CCCCCC1	MrgX1 agonist 117 | MrgX1 ag confirm 481% | HEK293 Ca flux inactive | HEK293 Ca counter inactive | HEK293 Ca cntr2 97
CCOc1cc(/C=C2/SC(=S)NC2=O)ccc1OC(=O)c1ccco1	none
Cc1cc(C)nc(-n2nc(C)c(Sc3ccc(F)cc3)c2N)n1	MrgX1 PAM 11 | MrgX1 PAM conf inactive | HEK293 Ca flux inactive | HEK293 Ca counter inactive | HEK293 Ca cntr2 inactive
Cn1c2ccccc2c(=O)c2c(=O)n(C3CCCCC3)c(-c3cccs3)nc21	MrgX1 agonist 110 | MrgX1 ag confirm 596% | HEK293 Ca flux inactive | HEK293 Ca counter inactive | HEK293 Ca cntr2 98
O=C(NC(Nc1nc2ccc([N+](=O)[O-])cc2s1)(C(F)(F)F)C(F)(F)F)c1cccnc1	none
COc1ccccc1-c1ccc(/C=C2\C=CC(=O)O2)o1	MrgX1 agonist 91 | MrgX1 ag confirm inactive | HEK293 Ca flux 0.2 | HEK293 Ca counter inactive | HEK293 Ca cntr2 inactive
CC(=O)c1ccc(OC(=O)c2ccc(-n3nc(C)cc3C)cc2)cc1	none
CN1CCc2c(sc3c2C(=O)NC(c2cccs2)N3)C1 (stereo not drawn)	MrgX1 agonist 40 | MrgX1 ag confirm inactive | HEK293 Ca flux inactive | HEK293 Ca counter inactive | HEK293 Ca cntr2 inactive
CCc1ccc(OCC(=O)Nc2ccc(S(=O)(=O)Nc3ccccn3)cc2)cc1	none
O=S(=O)(Nc1cccc(-c2ccc3nncn3n2)c1)c1cccc(F)c1	MrgX1 agonist 37 | MrgX1 ag confirm 177% | HEK293 Ca flux inactive | HEK293 Ca counter inactive | HEK293 Ca cntr2 inactive
O=C(CCCCCNc1nc(=S)[nH]c2ccccc12)NCCc1c[nH]c2ccccc12	none
Cc1nn2c(-c3ccccn3)ccnc2c1Br	none
COc1ccc(S(=O)(=O)Nc2c(O)ccc3ccccc23)cc1OC	MrgX1 agonist 27 | MrgX1 ag confirm inactive | HEK293 Ca flux inactive | HEK293 Ca counter inactive | HEK293 Ca cntr2 inactive
COC(=O)CN1C(=O)C2(C(C#N)=C(N)Oc3c2c(C)nn3-c2ccccc2)c2ccccc21 (stereo not drawn)	MrgX1 PAM 7.41 | MrgX1 PAM conf inactive | HEK293 Ca flux inactive | HEK293 Ca counter inactive | HEK293 Ca cntr2 inactive
CCOC(=O)Cc1csc(NC(=O)c2ccc(Cl)s2)n1	MrgX1 agonist 31 | MrgX1 ag confirm 112% | HEK293 Ca flux inactive | HEK293 Ca counter inactive | HEK293 Ca cntr2 inactive
COc1ccc(-c2cc(C(=O)Nc3cccnc3)c3ccccc3n2)cc1OC	none
Cc1csc(NC(=O)c2cc(=O)[nH]c3ccc(S(=O)(=O)N4CCOCC4)cc23)n1	MrgX1 agonist 55 | MrgX1 ag confirm 266% | HEK293 Ca flux inactive | HEK293 Ca counter inactive | HEK293 Ca cntr2 inactive
Oc1cccc(Nc2nc(O)c(/C=C3\C=Nc4ccccc43)s2)c1	MrgX1 agonist 39 (no result: RGS4 block, RGS4 pot) | MrgX1 ag confirm 416% | HEK293 Ca flux inactive | HEK293 Ca counter inactive | HEK293 Ca cntr2 76
COc1ccc(S(=O)(=O)NC(C)C(=O)NCCN2CCOCC2)cc1Cl (stereo not drawn)	none
Cc1ccccc1-n1sc2cc(F)ccc2c1=O	MrgX1 agonist 40 (no result: RGS4 block, RGS4 pot) | MrgX1 ag confirm 303% | HEK293 Ca flux inactive | HEK293 Ca counter inactive | HEK293 Ca cntr2 66
COc1ccc(/C=C/c2c([N+](=O)[O-])c(=O)n(C)c(=O)n2C)c(OC)c1	none

Source: PubChem (Johns Hopkins Ion Channel Center)
